Measurements gathered from unrelated publications.
Compare with care: the assays were run in different laboratories.
Organism: Aspergillus fumigatus
Observed: microbial growth

CC1=NN(CNC(=O)c2ccccc2)C(=O)C1=NNn1c(-c2ccccc2)nc2ccccc2c1=O — MIC (broth dilution): 104 µM
CCCCCCCCCCCCCC(O)CC(O)CO (stereo not shown) — IC50 (resazurin; ATCC204305): > 200 µg/mL
C[C@@H]1[C@H](O)[C@@H](C)/C=C/C=C/C=C/C=C/C=C/C=C/C=C/[C@H](O[C@@H]2O[C@H](C)[C@@H](O)[C@H](N)[C@@H]2O)C[C@@H]2O[C@](O)(C[C@@H](O)C[C@@H](O)[C@H](O)CC[C@@H](O)C[C@@H](O)CC(=O)O[C@H]1C)C[C@H](O)[C@H]2C(=O)O — MIC (broth dilution; MF5668): 0.5 µg/mL
O=C1NN=C(N=Cc2ccc(O)c(O)c2)C1=NNn1c(-c2ccccc2)nc2ccccc2c1=O — MIC (broth dilution): 53.5 µM
C=CCCCCCCCCCCCC(O)CC(O)CO (stereo not shown) — IC50 (resazurin; ATCC204305): > 200 µg/mL
C[C@@H]1[C@H](O)[C@@H](C)/C=C/C=C/C=C/C=C/C=C/C=C/C=C/[C@H](O[C@@H]2O[C@H](C)[C@@H](O)[C@H](N)[C@@H]2O)C[C@@H]2O[C@](O)(C[C@@H](O)C[C@@H](O)[C@H](O)CC[C@@H](O)C[C@@H](O)CC(=O)O[C@H]1C)C[C@H](O)[C@H]2C(=O)O — IC50 (ATCC204305): 860 nM
OC(Cn1cncn1)(Cn1cncn1)c1ccc(F)cc1F — MIC (broth dilution; MF5668): > 128 µg/mL
CC1=NN(CNC(=O)c2ccccn2)C(=O)C1=NNn1c(-c2ccccc2)nc2ccccc2c1=O — MIC (broth dilution): 104 µM
C#CCCCCCCCCCCCC(O)CC(O)CO (stereo not shown) — IC50 (resazurin; ATCC204305): > 200 µg/mL
Clc1ccccc1C(c1ccccc1)(c1ccccc1)n1ccnc1 — inhibition zone (disc diffusion; 20000 µg/mL): 22 mm
